ADAM10 inh: human ADAM10 inhibitors, primary screen, biochemical, QFRET, HTS; Disintegrin and metalloproteinase domain-containing protein 10 (Homo sapiens), O14672; recombinant ADAM10, EDANS/DABCYL FRET peptide cleavage, 3 h; inhibition, % at 7 µM; 0.62% of 370,000 active;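 active means inhibition above a per-campaign cutoff equal to the mean of compounds falling between control-based bounds plus 3 SD, cut at about 20% in these data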;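 further: 0% = DMSO wells while the 100% control is not disclosed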
proKLK7 act: proKLK7 zymogen activators, primary screen, biochemical, fluorescence intensity. Kallikrein-7 (Homo sapiens), P49862. purified proKLK7, EDANS-DABCYL substrate fluorescence; 100% is mature enzyme control, 0% vehicle. activation, % at 7 µM. 0.9% of 370,000 active;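 active means activation above the mean of all tested compounds plus 3 SD, computed per campaign excluding outliers beyond control limits, cut at about 13% in these data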
Target sequence (P49862 whole entry, looked up): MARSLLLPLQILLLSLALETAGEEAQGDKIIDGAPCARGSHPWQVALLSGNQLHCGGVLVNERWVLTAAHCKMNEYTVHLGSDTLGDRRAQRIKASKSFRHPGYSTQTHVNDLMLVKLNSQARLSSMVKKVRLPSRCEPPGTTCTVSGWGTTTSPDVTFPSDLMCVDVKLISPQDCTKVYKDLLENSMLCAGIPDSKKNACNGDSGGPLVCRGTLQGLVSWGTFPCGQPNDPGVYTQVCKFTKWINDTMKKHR
ADAM17 inh: ADAM17 inhibitors, primary screen, biochemical, QFRET. inhibition, % at 6.95 µM. Disintegrin and metalloproteinase domain-containing protein 17 (Homo sapiens), P78536. 0.83% of 370,000 active. recombinant ADAM17, EDANS/DABCYL FRET peptide cleavage;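 active means inhibition above the mean of compounds lying between control limits plus 3 SD, set per campaign, cut at about 8.5% in these data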;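 further: 0% = DMSO-only wells as the low control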
NR2E3 ag-1: NR2E3 agonists in two-hybrid cells, primary screen, cell-based, luminescence, CHO-S, Gal4-NCOR/VP16-NR2E3. luciferase. inhibition of corepressor binding, % at 3.98 µM. 0.35% of 360,000 active;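 active means inhibition above the mean of all tested compounds plus 3 SD, cut at about 70% in these data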;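 further: 0% = DMSO with NR2E3 transfected cells and 100% = cells lacking NR2E3 construct; higher means lower luciferase signal from less NR2E3 corepressor binding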
Target sequence (Q9Y5X4 whole entry, looked up, the tested form may be a part): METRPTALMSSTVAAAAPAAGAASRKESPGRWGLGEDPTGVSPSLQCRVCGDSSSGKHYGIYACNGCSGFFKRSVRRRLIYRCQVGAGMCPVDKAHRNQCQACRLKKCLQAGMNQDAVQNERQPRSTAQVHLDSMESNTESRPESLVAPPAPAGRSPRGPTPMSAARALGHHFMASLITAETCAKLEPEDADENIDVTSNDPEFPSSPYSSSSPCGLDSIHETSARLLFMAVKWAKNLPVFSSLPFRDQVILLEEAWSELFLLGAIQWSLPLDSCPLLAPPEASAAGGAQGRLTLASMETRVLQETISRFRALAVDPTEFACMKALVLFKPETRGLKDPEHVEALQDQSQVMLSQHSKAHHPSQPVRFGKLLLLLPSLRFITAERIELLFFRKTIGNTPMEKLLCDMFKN
JMJD2C inh: inhibitors of GASC-1 histone demethylase, primary screen, biochemical, fluorescence, DELFIA europium. GST-JMJD2C(1-420) H3K9me3 demethylation. inhibition, % at 2.35 µM. 0.069% of 330,000 active;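 active means more than half of a compound's replicate wells show inhibition beyond 50%, single wells judged on their own value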;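 further: signal counts dimethyl H3K9 product captured on neutravidin plate; 0% = median of DMSO wells and 100% = 0.3 times that DMSO median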
NR2E3 ag-2: inhibitors of NR2E3-RetCOR corepressor binding, primary screen, NR2E3 agonist project, biochemical, TR-FRET, GST-NR2E3, biotin-RetCOR; 1536-well; AID 2300, 2010; 0.12% of 320,000 active; inhibition of corepressor binding, % at 4.78 µM; Photoreceptor-specific nuclear receptor (Homo sapiens), Q9Y5X4;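 active means percent inhibition above the cutoff of mean plus 3 SD of all tested compounds, set per screening campaign, cut at about 20% in these data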;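 further: 0% = DMSO wells and 100% = biotin wells as full block of FRET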
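System: GST-tagged NR2E3 plus biotinylated RetCOR corepressor; Buffer or medium: pH 7.5 Tris-based buffer; Probe or stimulus: RetCOR corepressor, biotinylated, 7 nM; Doses: compound at 4.8 µM, single dose; Schedule: 5 h incubation at 4 °C; Technique: time-resolved FRET; Evaluation: percent inhibition of TR-FRET ratio; Replication: one well per compound, singlicate testing.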
NR2E3 agonist cf: NR2E3 agonists, confirmation, biochemical, TR-FRET. shares compounds with NR2E3 ag-2. cell-free NR2E3 corepressor release, 5 h. activation (reported as inhibition), % at 3.98 µM. 39% of 360 active. AID 2379, 2010; in the data active means activation above about 20%
PPARg-NCOR2 ctr: agonists of PPARg-NCOR2 corepressor interaction, counter-screen for NR2E3 agonist project, biochemical, TR-FRET; shares compounds with NR2E3 ag-2; TR-FRET PPARg-NCOR2 coregulator interaction; inhibition, % at 3.98 µM; 45% of 360 active; in the data active means inhibition above about 20%;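 further: 0% = DMSO vehicle and 100% = wells without protein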
The depositor's hits bear a star. A selection: hits, their analogues and other compounds. The true share with any hit is near 2.5%.

What do the screens show for `CCNC(=S)Nc1nc2c(cc1C(=O)OCC)CCCC2`?
ADAM10 inh: -5.6; proKLK7 act: 0.0; ADAM17 inh: 2.5; NR2E3 ag-1: -15.5; JMJD2C inh: 0.1; NR2E3 ag-2: 21.3*; NR2E3 agonist cf: 26.7*; PPARg-NCOR2 ctr: 19.9*

What do the screens show for `Cc1nn(CCc2nn[nH]n2)c2nc(-c3ccc(Br)cc3)cc(C(F)(F)F)c12`?
ADAM10 inh: -76.6; proKLK7 act: -2.1; ADAM17 inh: -24.4; NR2E3 ag-1: 3.9; JMJD2C inh: 2.8; NR2E3 ag-2: 25.3*; NR2E3 agonist cf: 36.9*; PPARg-NCOR2 ctr: 32.7*

How did CC(=O)Oc1ccc2c(C)cc(=O)oc2c1C(=O)c1ccccc1 do in these assays?
ADAM10 inh: -64.5; proKLK7 act: 10.3; ADAM17 inh: -14.2; NR2E3 ag-1: -14.1; JMJD2C inh: -18.2; NR2E3 ag-2: 1.8

What do the screens show for `O=C(Nc1ccc(F)cc1)OCCCN1C(=O)CCC12CCCCC2`?
ADAM10 inh: 4.3; proKLK7 act: 0.4; ADAM17 inh: 1.9

How did O=c1[nH]c(Nc2ccccc2)cc2ccccc12 do in these assays?
ADAM10 inh: -67.5; proKLK7 act: 1.6; ADAM17 inh: -20.9; NR2E3 ag-1: 0.2; JMJD2C inh: -2.2; NR2E3 ag-2: 27.3*; NR2E3 agonist cf: -4.8; PPARg-NCOR2 ctr: 0.2

Results for CCCCCn1c(SCC#N)nc2cc(C(=O)NCC3CCCO3)ccc2c1=O (stereo unspecified) ?
ADAM10 inh: -16.4; proKLK7 act: 0.2; ADAM17 inh: -2.8; NR2E3 ag-1: 3.9; JMJD2C inh: 7.2; NR2E3 ag-2: 21.6*; NR2E3 agonist cf: 1.2; PPARg-NCOR2 ctr: 6.5

What do the screens show for `Brc1cc(Br)c2ncnc(N3CCCCC3)c2c1`?
ADAM10 inh: -0.4; proKLK7 act: 0.4; ADAM17 inh: 4.9; NR2E3 ag-1: -15.6; JMJD2C inh: -13.5; NR2E3 ag-2: 33.8*; NR2E3 agonist cf: 34.1*; PPARg-NCOR2 ctr: 29.2*

Results for COC(=O)c1ccccc1-n1c(C)nc(=O)c(-c2ccccc2)c1C ?
ADAM10 inh: 2.7; proKLK7 act: 0.5; ADAM17 inh: -1.8; NR2E3 ag-1: -1.0; JMJD2C inh: 0.1

Results for CCC1(C)Cc2ccccc2-c2[nH]c(=S)[nH]c(=O)c21 (stereo unspecified) ?
ADAM10 inh: 1.0; proKLK7 act: -0.1; ADAM17 inh: -2.8; NR2E3 ag-1: 12.1; JMJD2C inh: 4.5; NR2E3 ag-2: 31.2*; NR2E3 agonist cf: 19.6*; PPARg-NCOR2 ctr: 17.4

What do the screens show for `CN1CCN(CC(=O)N/N=C\c2c[nH]c3ccccc23)CC1`?
ADAM10 inh: 3.3; proKLK7 act: -0.4; ADAM17 inh: 2.2; JMJD2C inh: 11.0; NR2E3 ag-2: 29.7*; NR2E3 agonist cf: -5.4; PPARg-NCOR2 ctr: -5.2

What do the screens show for `O=C(OCCC1Oc2cccnc2NC1=O)c1ccc(F)cc1` (stereo unspecified)?
ADAM10 inh: -4.8; proKLK7 act: 0.5; ADAM17 inh: -1.1; NR2E3 ag-1: -10.8; JMJD2C inh: -0.8; NR2E3 ag-2: 1.4

How did NC(=O)c1c(NC(=O)c2ccncc2)sc2c1CCCC2 do in these assays?
ADAM10 inh: -3.2; proKLK7 act: 0.3; ADAM17 inh: 0.8; NR2E3 ag-1: -87.8; JMJD2C inh: -0.1; NR2E3 ag-2: 0.2

How did CCCC1Oc2ccccc2C(=O)N(CC(=O)c2ccc3c(c2)OCCO3)C1=O (stereo unspecified) do in these assays?
ADAM10 inh: -1.3; proKLK7 act: 0.7; ADAM17 inh: 0.3; NR2E3 ag-1: -38.2; JMJD2C inh: -0.6; NR2E3 ag-2: -1.4

Results for CCN(CC)c1ccc2c(-c3ccc(S(=O)(=O)O)cc3S(=O)(=O)[O-])c3ccc(=[N+](CC)CC)cc-3oc2c1 ?
NR2E3 ag-1: 5.4; JMJD2C inh: 4.5; NR2E3 ag-2: 46.2*; NR2E3 agonist cf: 41.0*; PPARg-NCOR2 ctr: 48.5*

Results for CCCCNC(=O)C[C@@H]1C[C@@]2(C(=O)OC)CC(C)(C)CC=C2N(Cc2ccc3c(c2)OCO3)C1=O ?
ADAM10 inh: -1.6; proKLK7 act: 0.7; ADAM17 inh: 2.9

Results for COc1ccc(-n2c(C)cc(C3=NNC(=NC4CC4)SC3)c2C)cc1 ?
ADAM10 inh: 3.3; proKLK7 act: 0.7; ADAM17 inh: -1.4; NR2E3 ag-1: -40.7

What do the screens show for `CC1CCCN(C(=O)CSc2cnc3ccccc3n2)C1` (stereo unspecified)?
ADAM10 inh: -2.4; proKLK7 act: 0.2; ADAM17 inh: -8.3; NR2E3 ag-1: -56.2; JMJD2C inh: -18.5; NR2E3 ag-2: 48.3*; NR2E3 agonist cf: 14.0; PPARg-NCOR2 ctr: 11.2

What do the screens show for `CN(C(=O)c1ccc(NC(=O)Cc2ccc(NC(=O)C3CCN(C(=O)C4CCCCC4)CC3)cc2)cc1)C1CC1`?
ADAM10 inh: -4.9; proKLK7 act: 0.5; ADAM17 inh: -1.4; NR2E3 ag-1: -15.2; JMJD2C inh: 46.5; NR2E3 ag-2: 19.6*; NR2E3 agonist cf: -0.1; PPARg-NCOR2 ctr: -6.8

Results for CC(=O)OCC1(C)CN(c2ccccc2)N(C(=O)c2ccc(F)cc2)C1=O (stereo unspecified) ?
ADAM10 inh: -3.4; proKLK7 act: -0.2; ADAM17 inh: 2.5; NR2E3 ag-1: -33.2; JMJD2C inh: 25.2; NR2E3 ag-2: 4.7

Results for Cc1cccc[n+]1C1C(c2ccccc2)C(C#N)=C(C(=C=[N-])C#N)NC1(O)C1CC1 (stereo unspecified) ?
NR2E3 ag-1: -18.5; JMJD2C inh: 5.5; NR2E3 ag-2: 42.8*; NR2E3 agonist cf: 4.9; PPARg-NCOR2 ctr: 30.1*

Compound activity as filed in PubChem.
